In ChEMBL document CHEMBL4831495, “Discovery of novel BCR-ABL PROTACs based on the cereblon E3 ligase design, synthesis, and biological evaluation” (Eur J Med Chem, 2021):
Activity calls are given as the source filed them. The rule behind the calls is not given here.

Tests used:
K562 [1] = assay: Antiproliferative activity against human K562 cells assessed as cell growth inhibition measured after 48 hrs by CCK8 assay; assay type: functional, cell-based; conditions: K562, 48 h
In short: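 Cells were seeded at 3000-20,000 per well and given 3-fold serial dilutions of compound in medium. After 2 days at 37 °C in 5% CO2, CCK-8 reagent was added for 2-4 h and absorbance was read at 450 nm.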

[2] = target: T1, Protein cereblon/Tyrosine-protein kinase ABL1/Breakpoint cluster region protein (Homo sapiens, UniProt P00519+P11274+Q96SW2); assay: PROTAC activity at CRBN/Bcr-Abl in human K562 cells assessed as degrading activity by Western blotting analysis; assay type: cell-based
Target sequence in this assay (P00519 whole entry): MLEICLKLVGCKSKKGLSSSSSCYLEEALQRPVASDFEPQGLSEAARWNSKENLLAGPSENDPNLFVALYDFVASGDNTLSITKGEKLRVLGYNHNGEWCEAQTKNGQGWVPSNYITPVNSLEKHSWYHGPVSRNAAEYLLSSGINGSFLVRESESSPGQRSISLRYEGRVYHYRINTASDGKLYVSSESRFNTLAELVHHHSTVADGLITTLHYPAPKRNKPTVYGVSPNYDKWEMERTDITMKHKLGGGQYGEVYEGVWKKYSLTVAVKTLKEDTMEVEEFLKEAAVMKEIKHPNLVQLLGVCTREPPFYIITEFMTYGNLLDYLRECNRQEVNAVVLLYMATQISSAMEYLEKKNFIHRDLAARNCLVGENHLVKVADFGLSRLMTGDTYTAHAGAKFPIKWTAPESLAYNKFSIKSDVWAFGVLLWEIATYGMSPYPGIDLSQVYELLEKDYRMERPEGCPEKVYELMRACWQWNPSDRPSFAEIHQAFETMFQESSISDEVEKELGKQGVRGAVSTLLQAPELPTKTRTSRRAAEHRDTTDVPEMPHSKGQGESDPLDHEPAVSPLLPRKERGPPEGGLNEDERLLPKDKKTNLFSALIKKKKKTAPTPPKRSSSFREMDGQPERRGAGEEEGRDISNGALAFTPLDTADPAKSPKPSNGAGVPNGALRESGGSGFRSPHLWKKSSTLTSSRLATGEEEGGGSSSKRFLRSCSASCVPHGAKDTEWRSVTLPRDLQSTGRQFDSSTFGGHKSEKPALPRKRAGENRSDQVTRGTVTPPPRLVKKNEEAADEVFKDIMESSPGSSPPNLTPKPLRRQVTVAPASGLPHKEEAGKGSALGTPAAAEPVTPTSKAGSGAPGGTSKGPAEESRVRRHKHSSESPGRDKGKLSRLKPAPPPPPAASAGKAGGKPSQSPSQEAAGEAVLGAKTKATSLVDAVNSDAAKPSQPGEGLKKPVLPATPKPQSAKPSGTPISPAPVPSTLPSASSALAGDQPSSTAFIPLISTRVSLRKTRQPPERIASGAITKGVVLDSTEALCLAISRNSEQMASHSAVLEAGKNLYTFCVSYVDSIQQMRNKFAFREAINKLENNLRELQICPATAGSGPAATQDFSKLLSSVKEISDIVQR
Target sequence in this assay (P11274 whole entry): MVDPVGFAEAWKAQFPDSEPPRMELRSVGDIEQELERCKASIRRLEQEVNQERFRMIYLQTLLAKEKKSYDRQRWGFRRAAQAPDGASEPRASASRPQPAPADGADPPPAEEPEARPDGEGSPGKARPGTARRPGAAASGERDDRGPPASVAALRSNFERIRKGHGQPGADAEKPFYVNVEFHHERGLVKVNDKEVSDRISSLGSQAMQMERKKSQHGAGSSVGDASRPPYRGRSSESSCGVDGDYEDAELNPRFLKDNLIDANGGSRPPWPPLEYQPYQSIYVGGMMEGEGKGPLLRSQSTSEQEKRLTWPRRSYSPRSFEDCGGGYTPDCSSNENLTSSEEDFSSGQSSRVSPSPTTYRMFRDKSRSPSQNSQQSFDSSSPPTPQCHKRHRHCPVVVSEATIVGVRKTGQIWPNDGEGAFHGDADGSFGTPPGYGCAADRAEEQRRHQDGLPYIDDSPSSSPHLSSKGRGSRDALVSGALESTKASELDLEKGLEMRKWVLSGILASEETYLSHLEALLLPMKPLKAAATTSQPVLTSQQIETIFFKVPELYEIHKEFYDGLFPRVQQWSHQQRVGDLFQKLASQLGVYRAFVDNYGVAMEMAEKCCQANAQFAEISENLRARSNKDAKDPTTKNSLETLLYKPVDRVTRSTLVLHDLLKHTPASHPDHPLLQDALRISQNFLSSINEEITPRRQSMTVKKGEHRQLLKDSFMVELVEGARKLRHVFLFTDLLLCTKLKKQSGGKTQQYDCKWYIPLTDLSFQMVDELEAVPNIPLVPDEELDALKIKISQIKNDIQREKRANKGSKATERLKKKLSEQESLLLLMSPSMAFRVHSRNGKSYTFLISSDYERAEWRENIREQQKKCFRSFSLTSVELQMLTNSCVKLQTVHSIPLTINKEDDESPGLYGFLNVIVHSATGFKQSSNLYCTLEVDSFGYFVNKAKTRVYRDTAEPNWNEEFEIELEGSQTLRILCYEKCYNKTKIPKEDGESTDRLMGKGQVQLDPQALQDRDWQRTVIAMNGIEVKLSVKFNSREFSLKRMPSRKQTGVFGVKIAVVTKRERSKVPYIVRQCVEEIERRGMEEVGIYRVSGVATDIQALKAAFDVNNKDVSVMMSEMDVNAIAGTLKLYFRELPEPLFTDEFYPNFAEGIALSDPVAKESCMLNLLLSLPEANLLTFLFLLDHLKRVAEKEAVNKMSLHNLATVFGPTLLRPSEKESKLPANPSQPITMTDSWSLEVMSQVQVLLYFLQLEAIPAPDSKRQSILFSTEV
Target sequence in this assay (Q96SW2 whole entry): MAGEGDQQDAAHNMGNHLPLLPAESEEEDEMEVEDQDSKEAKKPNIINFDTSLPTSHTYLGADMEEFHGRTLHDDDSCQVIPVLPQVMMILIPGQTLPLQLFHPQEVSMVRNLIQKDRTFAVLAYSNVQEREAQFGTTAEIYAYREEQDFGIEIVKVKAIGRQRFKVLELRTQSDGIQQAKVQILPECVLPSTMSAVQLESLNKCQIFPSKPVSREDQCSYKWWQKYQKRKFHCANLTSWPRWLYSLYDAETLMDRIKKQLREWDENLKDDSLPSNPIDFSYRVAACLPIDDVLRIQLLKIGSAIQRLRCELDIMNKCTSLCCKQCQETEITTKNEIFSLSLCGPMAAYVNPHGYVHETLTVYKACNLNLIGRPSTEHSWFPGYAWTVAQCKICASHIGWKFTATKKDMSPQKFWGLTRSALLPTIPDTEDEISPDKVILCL

K562 [3] = assay: Antitumor activity against human K562 cells xenografted in NOD-SCID mouse assessed as tumor growth inhibition at 5 mg/kg, po administered daily 10 days; conditions: 240 h, read-out: TGI
[4] = Tmax in Wistar rat at 2 mg/kg, iv by LC-MS/MS analysis; assay type: ADME, organism-based; conditions: in vivo
In short: (§1)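 Single intravenous dose of 2 mg/kg into the femoral vein of female Wistar rats, given as a solution in NMP/PEG200 (1:9, v/v). Plasma was collected by sublingual vein bleeding at 0.083, 0.25, 0.5, 1, 2, 4, 6, 8, 12 and 24 h from one group of rats (n = 3). Samples were extracted and quantified by LC-MS/MS, LOQ 2.5 ng/mL.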

[5] = target: T1, Protein cereblon/Tyrosine-protein kinase ABL1/Breakpoint cluster region protein; assay: PROTAC activity at CRBN/Bcr-Abl in human K562 cells assessed as reduction in Bcr-Abl level at 30 nM by Western blotting analysis; assay type: cell-based; conditions: time 0-24 hrs
[6] = AUC (0 to t) in Wistar rat at 2 mg/kg, iv by LC-MS/MS analysis; assay type: ADME, organism-based; parameters: dose 2 mg/kg; conditions: in vivo; in short: as §1
[7] = target: T1, Protein cereblon/Tyrosine-protein kinase ABL1/Breakpoint cluster region protein; assay: PROTAC activity at CRBN/Bcr-Abl in human K562 cells assessed as reduction in CRLK level after 16 hrs by Western blotting analysis; assay type: cell-based
[8] = Apparent volume of distribution during steady state in Wistar rat at 2 mg/kg, iv by LC-MS/MS analysis; assay type: ADME, organism-based; conditions: in vivo, read-out: Vdss; in short: as §1
[9] = target: T1, Protein cereblon/Tyrosine-protein kinase ABL1/Breakpoint cluster region protein; assay: PROTAC activity at CRBN/Bcr-Abl in human K562 cells assessed as reduction in Bcr-Abl level at 30 nM preincubated with NEDD8 inhibitor MLN4924 for 2 hrs and measured after 8 hrs by Western blotting analysis; assay type: cell-based
In short: (§2)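 K562 cells were pretreated for 2 h with MG132 ([…] as printed) or MLN4924 ([…] as printed), then exposed to degrader at 30 nM for 8 h. Cells were lysed in 1× SDS buffer with protease inhibitors, and protein was quantified by Bradford assay. BCR-ABL and c-ABL were detected by Western blot.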

[10] = Clearance in Wistar rat at 2 mg/kg, iv by LC-MS/MS analysis; assay type: ADME, organism-based; conditions: in vivo; in short: as §1
K562 [11] = assay: Antitumor activity against human K562 cells xenografted in NOD-SCID mouse assessed as tumor growth inhibition at 10 mg/kg, ip administered daily 10 days; assay type: functional; conditions: 240 h, time 10 day, read-out: TGI
In short: (§3)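 Mice carried K562-Luc xenografts, with 2 × 10^6 cells inoculated per mouse. Dosing began at a mean tumor volume of about 200 mm3. Drug in DMSO/PEG 400/40% hydroxypropyl-(1:3:6, vol/vol) was given ip once daily for 10 consecutive days at 1, 3 or 10 mg/kg. Calipers were used 2-3 times weekly, with V = L × W²/2, and TGI was calculated at day 10.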

[12] = target: T1, Protein cereblon/Tyrosine-protein kinase ABL1/Breakpoint cluster region protein; assay: PROTAC activity at CRBN/Bcr-Abl in human K562 cells assessed as reduction in STAT5 level after 16 hrs by Western blotting analysis; assay type: cell-based
In short: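 K562 cells were plated at 3 × 10^5 cells/mL and treated with graded concentrations for 16 h. Lysates in 1× SDS buffer with protease inhibitors were quantified by Bradford assay. Western blots were probed with antibodies against Stat5, phospho-Stat5 (Tyr694) and […], among others.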

[13] = Apparent volume of distribution during terminal state in Wistar rat at 2 mg/kg, iv by LC-MS/MS analysis; assay type: ADME, organism-based; conditions: in vivo, read-out: Vz; in short: as §1
K562 [14] = assay: Antitumor activity against human K562 cells xenografted in NOD-SCID mouse assessed as tumor growth inhibition at 3 mg/kg, ip administered daily 10 days; assay type: functional; conditions: 240 h, time 10 day, read-out: TGI; in short: as §3
[15] = MRT (0 to t) in Wistar rat at 2 mg/kg, iv by LC-MS/MS analysis; assay type: ADME, organism-based; conditions: in vivo; in short: as §1
[16] = system: Protein cereblon/Tyrosine-protein kinase ABL1/Breakpoint cluster region protein (Homo sapiens), P00519+P11274+Q96SW2 [V299L]; assay: PROTAC activity at CRBN/BCR-ABL V299L mutant in human K562 cells assessed as degradation by Western blot analysis relative to control; assay type: cell-based
In short: (§4)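 Cells plated at 3 × 10^5 cells/mL and exposed to compounds at the indicated concentrations and times. Cells were then harvested, washed in cold PBS and lysed in 1× SDS buffer with protease inhibitor cocktail. Protein was quantified by detergent-compatible Bradford assay, and BCR-ABL was detected by Western blot with a c-ABL antibody.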

[17] = system: Protein cereblon/Tyrosine-protein kinase ABL1/Breakpoint cluster region protein (Homo sapiens), P00519+P11274+Q96SW2 [E255V]; assay: PROTAC activity at CRBN/BCR-ABL E255V mutant in human K562 cells assessed as degradation by Western blot analysis relative to control; assay type: cell-based; in short: as §4
[18] = target: T1, Protein cereblon/Tyrosine-protein kinase ABL1/Breakpoint cluster region protein; assay: PROTAC activity at CRBN/Bcr-Abl in human K562 cells assessed as reduction in Bcr-Abl level at 30 nM preincubated with proteasome inhibitor MG132 for 2 hrs and measured after 8 hrs by Western blotting analysis; assay type: cell-based; in short: as §2
[19] = target: T1, Protein cereblon/Tyrosine-protein kinase ABL1/Breakpoint cluster region protein; assay: PROTAC activity at CRBN/Bcr-Abl in human K562 cells assessed as reduction in C-Abl level at 30 nM preincubated with proteasome inhibitor MG132 for 2 hrs and measured after 8 hrs by Western blotting analysis; assay type: cell-based; in short: as §2
[20] = target: Protein cereblon/Proto-oncogene tyrosine-protein kinase Src (Homo sapiens) (UniProt P12931+Q96SW2); assay: PROTAC activity at CRBN/Src in human K562 cells assessed as Src degrading activity by Western blotting analysis; assay type: cell-based
[21] = Half life in Wistar rat at 2 mg/kg, iv by LC-MS/MS analysis; assay type: ADME, organism-based; conditions: in vivo; in short: as §1
[22] = Toxicity in NOD-SCID mouse xenografted with human K562 cells assessed as reduction in body weight at 100 mg/kg, ip measured on day 10; assay type: organism-based; conditions: in vivo
[23] = system: Protein cereblon/Tyrosine-protein kinase ABL1/Breakpoint cluster region protein (Homo sapiens), P00519+P11274+Q96SW2 [F317L]; assay: PROTAC activity at CRBN/BCR-ABL F317L mutant in human K562 cells assessed as degradation by Western blot analysis relative to control; assay type: cell-based; in short: as §4
[24] = target: T1, Protein cereblon/Tyrosine-protein kinase ABL1/Breakpoint cluster region protein; assay: PROTAC activity at CRBN/Bcr-Abl in human K562 cells assessed as reduction in C-Abl level at 30 nM preincubated with NEDD8 inhibitor MLN4924 for 2 hrs and measured after 8 hrs by Western blotting analysis; assay type: cell-based; in short: as §2
[25] = Cmax in Wistar rat at 2 mg/kg, iv by LC-MS/MS analysis; assay type: ADME, organism-based; parameters: route intravenous, dose 2 mg/kg; conditions: in vivo; in short: as §1
K562 [26] = assay: Antitumor activity against human K562 cells xenografted in NOD-SCID mouse assessed as tumor growth inhibition at 1 mg/kg, ip administered daily 10 days; assay type: functional; conditions: 240 h, time 10 day, read-out: TGI; in short: as §3
[27] = target: Protein cereblon/Platelet-derived growth factor receptor beta (Homo sapiens) (UniProt P09619+Q96SW2); assay: PROTAC activity at CRBN/PDGFRbeta in human K562 cells assessed as PDGFRbeta degrading activity by Western blotting analysis; assay type: cell-based
Protein cereblon/Platelet-derived growth factor receptor beta (Homo sapiens), sequence (P09619 whole entry, looked up): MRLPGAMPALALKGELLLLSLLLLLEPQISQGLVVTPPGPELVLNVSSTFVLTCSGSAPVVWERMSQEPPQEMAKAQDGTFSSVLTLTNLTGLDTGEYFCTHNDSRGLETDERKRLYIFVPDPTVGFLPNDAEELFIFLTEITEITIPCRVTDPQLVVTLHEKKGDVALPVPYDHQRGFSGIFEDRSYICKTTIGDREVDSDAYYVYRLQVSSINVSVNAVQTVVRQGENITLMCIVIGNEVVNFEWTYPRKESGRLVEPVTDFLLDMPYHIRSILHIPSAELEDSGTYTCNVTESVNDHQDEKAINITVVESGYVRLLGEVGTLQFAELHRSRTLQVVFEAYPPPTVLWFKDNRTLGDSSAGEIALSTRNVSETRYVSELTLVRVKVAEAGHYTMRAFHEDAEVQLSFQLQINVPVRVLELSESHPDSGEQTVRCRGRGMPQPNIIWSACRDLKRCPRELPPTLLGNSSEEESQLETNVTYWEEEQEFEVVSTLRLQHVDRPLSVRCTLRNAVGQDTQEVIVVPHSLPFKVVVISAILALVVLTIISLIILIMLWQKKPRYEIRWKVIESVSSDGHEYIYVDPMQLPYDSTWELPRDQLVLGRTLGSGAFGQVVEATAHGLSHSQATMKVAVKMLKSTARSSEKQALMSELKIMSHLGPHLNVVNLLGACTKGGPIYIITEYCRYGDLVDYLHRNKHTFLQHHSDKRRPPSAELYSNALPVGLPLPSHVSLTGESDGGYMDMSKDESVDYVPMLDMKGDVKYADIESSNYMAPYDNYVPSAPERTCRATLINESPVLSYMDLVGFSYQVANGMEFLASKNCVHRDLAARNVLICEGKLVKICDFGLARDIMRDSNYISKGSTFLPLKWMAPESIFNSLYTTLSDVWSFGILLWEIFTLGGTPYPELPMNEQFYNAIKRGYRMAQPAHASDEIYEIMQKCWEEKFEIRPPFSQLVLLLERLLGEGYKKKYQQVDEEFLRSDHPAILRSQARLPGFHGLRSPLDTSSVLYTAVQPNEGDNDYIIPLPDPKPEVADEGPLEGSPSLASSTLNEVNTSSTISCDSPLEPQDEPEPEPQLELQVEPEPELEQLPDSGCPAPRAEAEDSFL
Protein cereblon/Platelet-derived growth factor receptor beta (Homo sapiens), sequence (Q96SW2 whole entry, looked up): as the sequence (Q96SW2 whole entry) above

SMILES: Cc1nc(Nc2ncc(C(=O)Nc3c(C)cccc3Cl)s2)cc(N2CCN(CCSc3cccc4c3CN(C3CCC(=O)NC3=O)C4=O)CC2)n1 (configuration not stated)
- IC50 (K562 [1]): 0.51 nM
- DC50 [2]: 2.7 nM

SMILES: Cc1nc(Nc2ncc(C(=O)Nc3c(C)cccc3Cl)s2)cc(N2CCN(C(=O)CCCC(=O)Nc3cccc4c3CN(C3CCC(=O)NC3=O)C4=O)CC2)n1 (configuration not stated)
- IC50 (K562 [1]): 1.03 nM
- DC50 [2]: 125 nM

SMILES: Cc1nc(Nc2ncc(C(=O)Nc3c(C)cccc3Cl)s2)cc(N2CCN(CCO)CC2)n1 [DASATINIB]
- inhibition in vivo at 5 mg/kg (K562 [3]): 95.1%

SMILES: Cc1nc(Nc2ncc(C(=O)Nc3c(C)cccc3Cl)s2)cc(N2CCN(CCCCCCOCCOCCOCCCCCC(=O)Nc3cccc4c3C(=O)N(C3CCC(=O)NC3=O)C4=O)CC2)n1 (configuration not stated)
- IC50 (K562 [1]): 4.1 nM

SMILES: Cc1nc(Nc2ncc(C(=O)Nc3c(C)cccc3Cl)s2)cc(N2CCN(CCSc3cccc4c3C(=O)N(C3CCC(=O)NC3=O)C4=O)CC2)n1 (configuration not stated)
- Tmax [4]: 4.8 min
- inhibition [5]: Active
- AUC(0-t) [6]: 926 ng·h/mL
- inhibition [7]: Active
- Vd [8]: 5.23 L/kg
- inhibition [9]: Active
- clearance [10]: 35.7 mL/min/kg
- inhibition in vivo at 10 mg/kg (K562 [11]): 98.8%
- inhibition [12]: Active
- IC50 (K562 [1]): 0.49 nM
- Vd [13]: 13 L/kg
- inhibition in vivo at 3 mg/kg (K562 [14]): 93.8%
- MRT last [15]: 120 min
- Activity [16]: Active
- Activity [17]: Active
- inhibition [18]: Active
- inhibition [19]: Active
- Activity [20]: inactive
- DC50 [2]: 0.18 nM
- half-life [21]: 254 min
- Activity [22]: Non-Toxic
- Activity [23]: Active
- inhibition [24]: Active
- Cmax [25]: 1500 ng/mL
- inhibition in vivo at 1 mg/kg (K562 [26]): 78.9%
- Activity [27]: inactive

SMILES: Cc1nc(Nc2ncc(C(=O)Nc3c(C)cccc3Cl)s2)cc(N2CCN(CCCCC(=O)Nc3cccc4c3C(=O)N(C3CCC(=O)NC3=O)C4=O)CC2)n1 (configuration not stated)
- IC50 (K562 [1]): 4.6 nM
- DC50 [2]: 10.1 nM

SMILES: Cc1nc(Nc2ncc(C(=O)Nc3c(C)cccc3Cl)s2)cc(N2CCN(C(=O)CCOCCOCCOCCOCCOCCNc3cccc4c3C(=O)N(C3CCC(=O)NC3=O)C4=O)CC2)n1 (configuration not stated)
- IC50 (K562 [1]): 31.9 nM
- DC50 [2]: 10.8 nM

SMILES: Cc1nc(Nc2ncc(C(=O)Nc3c(C)cccc3Cl)s2)cc(N2CCN(C(=O)CCOCCOCCOCCNc3cccc4c3C(=O)N(C3CCC(=O)NC3=O)C4=O)CC2)n1 (configuration not stated)
- IC50 (K562 [1]): 14.8 nM
- DC50 [2]: 18.4 nM

SMILES: Nc1cccc2c1CN(C1CCC(=O)NC1=O)C2=O (configuration not stated) [LENALIDOMIDE]
- IC50 (K562 [1]): > 10000 nM

SMILES: Nc1cccc2c1C(=O)N(C1CCC(=O)NC1=O)C2=O (configuration not stated) [POMALIDOMIDE]
- IC50 (K562 [1]): > 10000 nM

SMILES: Cc1nc(Nc2ncc(C(=O)Nc3c(C)cccc3Cl)s2)cc(N2CCN(C(=O)CCCCNc3cccc4c3C(=O)N(C3CCC(=O)NC3=O)C4=O)CC2)n1 (configuration not stated)
- IC50 (K562 [1]): 0.55 nM
- DC50 [2]: 11 nM

SMILES: Cc1nc(Nc2ncc(C(=O)Nc3c(C)cccc3Cl)s2)cc(N2CCN(C(=O)CCOCCOCCNc3cccc4c3C(=O)N(C3CCC(=O)NC3=O)C4=O)CC2)n1 (configuration not stated)
- Tmax [4]: 4.8 min
- AUC(0-t) [6]: 496 ng·h/mL
- Vd [8]: 1.93 L/kg
- clearance [10]: 67.1 mL/min/kg
- IC50 (K562 [1]): 8.05 nM
- Vd [13]: 3.59 L/kg
- MRT last [15]: 27 min
- DC50 [2]: 17.5 nM
- half-life [21]: 37.2 min
- Cmax [25]: 1140 ng/mL
